In ChEMBL document CHEMBL3102784, “Salicylanilide diethyl phosphates: synthesis, antimicrobial activity and cytotoxicity” (Bioorg Med Chem, 2014):
Values after ≈ are worked out from the molar mass of the structure shown. Active and inactive are the calls of the source. The rule behind the calls is not given here.

How the values were obtained:
[1] = tested on: Staphylococcus aureus; experiment: Antibacterial activity against Staphylococcus aureus CCM 4516/08 after 24 hrs by broth microdilution method; format: functional; settings: CCM 4516/08, 24 h
How it was run: (§1)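 Broth microdilution in Mueller–Hinton broth, compounds dissolved in DMSO, tested over a dilution series from 500 downward. MIC taken as ≥95% growth reduction (IC95) versus drug-free control. Benzylpenicillin comparator. Readings at 24 and 48 h.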

[2] = tested on: Staphylococcus aureus; experiment: Antibacterial activity against methicillin-resistant Staphylococcus aureus H 5996/08 after 48 hrs by broth microdilution method; format: functional; settings: H 5996/08, 48 h; how it was run: as §1
[3] = tested on: Staphylococcus epidermidis; experiment: Antibacterial activity against Staphylococcus epidermidis H 6966/08 after 48 hrs by broth microdilution method; format: functional; settings: H 6966/08, 48 h; how it was run: as §1
[4] = tested on: HepG2; experiment: Cytotoxicity against human HepG2 cells after 24 hrs by CellTiter assay; format: cell-based; settings: HepG2, 24 h
How it was run: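 HepG2 cells (passage 27–33) in MEM with 10% FBS, L-glutamine and NEAA, seeded at 1×10^4 per well. Treated next day with compounds at 0.1–100 µM (or 0.1–25 µmol/L), triplicates, <1% DMSO, for 24 h at 37 °C, 5% CO2. MTS reagent added for 2 h, absorbance read at 490 nm. IC50 taken against untreated (100%) and 10% DMSO (0%) controls.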

[5] = tested on: Pichia kudriavzevii; experiment: Antifungal activity against Candida krusei E28 after 48 hrs by broth microdilution method; format: functional; settings: E28, 48 h
How it was run: (§2)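 Broth microdilution in RPMI 1640 with glutamine, fluconazole as reference. For yeasts, MIC is ≥80% growth reduction (IC80) versus control. For filamentous fungi, the value is expressed as IC50. Readings at 24 and 48 h.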

[6] = tested on: Mycobacterium tuberculosis; experiment: Antimycobacterial activity against Mycobacterium tuberculosis H37Rv My 331/88 after 14 days; format: functional; settings: H37Rv My 331/88, 336 h
How it was run: (§3)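 Micromethod MIC in Šula's semisynthetic medium at 37 °C. Compounds added in DMSO at 1000 down to 0.032 µmol/L. Isoniazid standard in sterile water at 0.5–250 µmol/L. Inocula: H37Rv 10^3, M. avium 10^5, M. kansasii 10^4. Read at 14 and 21 d, plus 7 d for M. kansasii.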

[7] = tested on: Staphylococcus aureus; experiment: Antibacterial activity against methicillin-resistant Staphylococcus aureus H 5996/08 after 24 hrs by broth microdilution method; format: functional; settings: H 5996/08, 24 h; how it was run: as §1
[8] = tested on: Mycobacterium kansasii; experiment: Antimycobacterial activity against Mycobacterium kansasii My 235/80 after 14 days; format: functional; settings: My 235/80, 336 h; how it was run: as §3
[9] = tested on: Pseudomonas aeruginosa; experiment: Antibacterial activity against Pseudomonas aeruginosa CCM 1961 at 500 micromol/L after 24 to 48 hrs by broth microdilution method; format: functional, organism-based; how it was run: as §1
[10] = tested on: Lichtheimia corymbifera; experiment: Antifungal activity against Absidia corymbifera 272 after 24 hrs by broth microdilution method; format: functional; settings: Lichtheimia corymbifera, 272, 24 h; how it was run: as §2
[11] = tested on: Candida albicans; experiment: Antifungal activity against Candida albicans ATCC 44859 after 24 hrs by broth microdilution method; format: functional; settings: ATCC 44859, 24 h; how it was run: as §2
[12] = tested on: Klebsiella pneumoniae; experiment: Antibacterial activity against ESBL-positive Klebsiella pneumoniae J 14368/08 at 500 micromol/L after 24 to 48 hrs by broth microdilution method; format: functional, organism-based; how it was run: as §1
[13] = tested on: Pichia kudriavzevii; experiment: Antifungal activity against Candida krusei E28 after 24 hrs by broth microdilution method; format: functional; settings: E28, 24 h; how it was run: as §2
[14] = tested on: Mycobacterium kansasii; experiment: Antimycobacterial activity against Mycobacterium kansasii 6509/96 after 21 days; format: functional; settings: 6509/96, 504 h; how it was run: as §3
[15] = tested on: Trichophyton mentagrophytes; experiment: Antifungal activity against Trichophyton mentagrophytes 445 after 120 hrs by broth microdilution method; format: functional; settings: Trichophyton mentagrophytes, 445, 120 h
How it was run: (§4)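 Filamentous dermatophyte tested by broth microdilution in RPMI 1640 with glutamine, fluconazole as reference. Value expressed as IC50 relative to growth control. Read at 72 and 120 h.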

[16] = tested on: Aspergillus fumigatus; experiment: Antifungal activity against Aspergillus fumigatus 231 after 24 hrs by broth microdilution method; format: functional; settings: Aspergillus fumigatus, 231, 24 h; how it was run: as §2
[17] = tested on: Mycobacterium kansasii; experiment: Antimycobacterial activity against Mycobacterium kansasii My 235/80 after 21 days; format: functional; settings: My 235/80, 504 h; how it was run: as §3
[18] = tested on: Aspergillus fumigatus; experiment: Antifungal activity against Aspergillus fumigatus 231 after 48 hrs by broth microdilution method; format: functional; settings: Aspergillus fumigatus, 231, 48 h; how it was run: as §2
[19] = tested on: Nakaseomyces glabratus; experiment: Antifungal activity against Candida glabrata 20/I at 500 micromol/L after 24 to 48 hrs by broth microdilution method; format: functional, organism-based; how it was run: as §2
[20] = tested on: Enterococcus sp.; experiment: Antibacterial activity against Enterococcus sp. J 14365/08 at 500 micromol/L after 24 to 48 hrs by broth microdilution method; format: functional, organism-based; how it was run: as §1
[21] = tested on: Mycobacterium kansasii; experiment: Antimycobacterial activity against Mycobacterium kansasii 6509/96 after 7 days; format: functional; settings: 6509/96, 168 h; how it was run: as §3
[22] = tested on: Mycobacterium tuberculosis; experiment: Antimycobacterial activity against Mycobacterium tuberculosis H37Rv My 331/88 after 21 days; format: functional; settings: H37Rv My 331/88, 504 h; how it was run: as §3
[23] = tested on: Candida tropicalis; experiment: Antifungal activity against Candida tropicalis 156 at 500 micromol/L after 24 to 48 hrs by broth microdilution method; format: functional, organism-based; how it was run: as §2
[24] = tested on: Mycobacterium kansasii; experiment: Antimycobacterial activity against Mycobacterium kansasii 6509/96 after 14 days; format: functional; settings: 6509/96, 336 h; how it was run: as §3
[25] = tested on: Mycobacterium kansasii; experiment: Antimycobacterial activity against Mycobacterium kansasii My 235/80 after 7 days; format: functional; settings: My 235/80, 168 h; how it was run: as §3
[26] = tested on: Klebsiella pneumoniae; experiment: Antibacterial activity against Klebsiella pneumoniae D 11750/08 at 500 micromol/L after 24 to 48 hrs by broth microdilution method; format: functional, organism-based; how it was run: as §1
[27] = tested on: Mycobacterium avium; experiment: Antimycobacterial activity against isoniazid, rifampicin, ethambutol and ofloxacin-resistant Mycobacterium avium My 330/88 after 21 days; format: functional; settings: My 330/88, 504 h; how it was run: as §3
[28] = tested on: Candida albicans; experiment: Antifungal activity against Candida albicans ATCC 44859 after 48 hrs by broth microdilution method; format: functional; settings: ATCC 44859, 48 h; how it was run: as §2
[29] = tested on: Escherichia coli; experiment: Antibacterial activity against Escherichia coli CCM 4517 at 500 micromol/L after 24 to 48 hrs by broth microdilution method; format: functional, organism-based; how it was run: as §1
[30] = tested on: Lichtheimia corymbifera; experiment: Antifungal activity against Absidia corymbifera 272 after 48 hrs by broth microdilution method; format: functional; settings: Lichtheimia corymbifera, 272, 48 h; how it was run: as §2
[31] = tested on: Trichosporon asahii; experiment: Antifungal activity against Trichosporon asahii 1188 after 24 hrs by broth microdilution method; format: functional; settings: Trichosporon asahii, 1188, 24 h; how it was run: as §2
[32] = tested on: Trichophyton mentagrophytes; experiment: Antifungal activity against Trichophyton mentagrophytes 445 after 72 hrs by broth microdilution method; format: functional; settings: Trichophyton mentagrophytes, 445, 72 h; how it was run: as §4
[33] = tested on: Staphylococcus epidermidis; experiment: Antibacterial activity against Staphylococcus epidermidis H 6966/08 after 24 hrs by broth microdilution method; format: functional; settings: H 6966/08, 24 h; how it was run: as §1
[34] = tested on: Mycobacterium avium; experiment: Antimycobacterial activity against isoniazid, rifampicin, ethambutol and ofloxacin-resistant Mycobacterium avium My 330/88 after 14 days; format: functional; settings: My 330/88, 336 h; how it was run: as §3
[35] = tested on: Trichosporon asahii; experiment: Antifungal activity against Trichosporon asahii 1188 after 48 hrs by broth microdilution method; format: functional; settings: Trichosporon asahii, 1188, 48 h; how it was run: as §2
[36] = tested on: Staphylococcus aureus; experiment: Antibacterial activity against Staphylococcus aureus CCM 4516/08 after 48 hrs by broth microdilution method; format: functional; settings: CCM 4516/08, 48 h; how it was run: as §1

Compound | MIC95 [1] | MIC95 [2] | MIC95 [3] | IC50 [4] | MIC80 [5] | MIC [6] | MIC95 [7] | MIC [8] | Activity [9] | MIC50 [10] | MIC80 [11] | Activity [12] | MIC80 [13] | MIC [14] | MIC50 [15] | MIC50 [16] | MIC [17] | MIC50 [18] | Activity [19] | Activity [20] | further results
CCOP(=O)(OCC)Oc1ccc(Cl)cc1C(=O)Nc1ccc(F)cc1 | 250 µM (≈ 100 µg/mL) | > 500 µM | > 500 µM | 31400 nM | > 500 µM | 8 µM (≈ 3.21 µg/mL) | > 500 µM | 32 µM (≈ 12.9 µg/mL) | inactive | > 500 µM | > 500 µM | inactive | > 500 µM | 32 µM (≈ 12.9 µg/mL) | > 500 µM | > 500 µM | 32 µM (≈ 12.9 µg/mL) | > 500 µM | inactive | inactive | MIC [21]: 16 µM (≈ 6.43 µg/mL); MIC [22]: 16 µM (≈ 6.43 µg/mL); Activity [23]: inactive; MIC [24]: 32 µM (≈ 12.9 µg/mL); MIC [25]: 32 µM (≈ 12.9 µg/mL); Activity [26]: inactive; MIC [27]: 62.5 µM (≈ 25.1 µg/mL); MIC80 [28]: > 500 µM; Activity [29]: inactive; MIC50 [30]: > 500 µM; MIC80 [31]: > 500 µM; MIC50 [32]: > 500 µM; MIC95 [33]: > 500 µM; MIC [34]: 62.5 µM (≈ 25.1 µg/mL); MIC80 [35]: > 500 µM; MIC95 [36]: 500 µM (≈ 201 µg/mL)
CCOP(=O)(OCC)Oc1ccc(Br)cc1C(=O)Nc1ccc(Cl)c(Cl)c1 | 500 µM (≈ 249 µg/mL) | > 500 µM | > 500 µM | 2040 nM | > 500 µM | 1 µM (≈ 0.497 µg/mL) | 500 µM (≈ 249 µg/mL) | 4 µM (≈ 1.99 µg/mL) | inactive | > 500 µM | > 500 µM | inactive | > 500 µM | 4 µM (≈ 1.99 µg/mL) | > 500 µM | > 500 µM | 4 µM (≈ 1.99 µg/mL) | > 500 µM | inactive | inactive | MIC [21]: 2 µM (≈ 0.994 µg/mL); MIC [22]: 1 µM (≈ 0.497 µg/mL); Activity [23]: inactive; MIC [24]: 4 µM (≈ 1.99 µg/mL); MIC [25]: 2 µM (≈ 0.994 µg/mL); Activity [26]: inactive; MIC [27]: 16 µM (≈ 7.95 µg/mL); MIC80 [28]: > 500 µM; Activity [29]: inactive; MIC50 [30]: > 500 µM; MIC80 [31]: > 500 µM; MIC50 [32]: > 500 µM; MIC95 [33]: 500 µM (≈ 249 µg/mL); MIC [34]: 16 µM (≈ 7.95 µg/mL); MIC80 [35]: > 500 µM; MIC95 [36]: > 500 µM
CCOP(=O)(OCC)Oc1ccc(Br)cc1C(=O)Nc1cccc(C(F)(F)F)c1 | 7.81 µM (≈ 3.88 µg/mL) | 15.6 µM (≈ 7.75 µg/mL) | 7.81 µM (≈ 3.88 µg/mL) | 1840 nM | > 500 µM | 2 µM (≈ 0.992 µg/mL) | 15.6 µM (≈ 7.75 µg/mL) | 4 µM (≈ 1.98 µg/mL) | inactive | > 500 µM | > 500 µM | inactive | > 500 µM | 8 µM (≈ 3.97 µg/mL) | 62.5 µM (≈ 31 µg/mL) | > 500 µM | 8 µM (≈ 3.97 µg/mL) | > 500 µM | inactive | inactive | MIC [21]: 4 µM (≈ 1.98 µg/mL); MIC [22]: 2 µM (≈ 0.992 µg/mL); Activity [23]: inactive; MIC [24]: 8 µM (≈ 3.97 µg/mL); MIC [25]: 4 µM (≈ 1.98 µg/mL); Activity [26]: inactive; MIC [27]: 16 µM (≈ 7.94 µg/mL); MIC80 [28]: > 500 µM; Activity [29]: inactive; MIC50 [30]: > 500 µM; MIC80 [31]: > 500 µM; MIC50 [32]: 62.5 µM (≈ 31 µg/mL); MIC95 [33]: 7.81 µM (≈ 3.88 µg/mL); MIC [34]: 16 µM (≈ 7.94 µg/mL); MIC80 [35]: > 500 µM; MIC95 [36]: 7.81 µM (≈ 3.88 µg/mL)
